The term IC50 denotes the concentration needed to halve the response being measured.

The test system of series [1] is Liver microsome. Nature of the series: Intrinsic clearance in human liver microsomes after 30 mins by LC-ESI-MS analysis. To be noted: 0.5 h. Format: ADME. The method, boiled down:
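2'-OH-TCC at 0.2, 0.5, 1, 2, 3, 5, 10 and 50 µM incubated with liver microsomes (alamethicin, MgCl2, saccharolactone, UDPGA; 37 °C), sampled at 5, 10, 15 and 30 min. Samples ≥5 µM diluted 1:9 in ACN; LC-ESI-MS. KM and vmax fitted from rate vs concentration; intrinsic clearance derived from these; mean and SD of three.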

The nature of series [2]: Drug metabolism in human kidney microsomes assessed as N'-glucuronide-triclocarban formation incubated for 5 mins prior to UDPGA addition measured after 30 mins by LC-UV-ESI-MS/MS analysis. Format: ADME. To be noted: 0.5 h. The method, boiled down:
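Pooled human kidney or liver microsomes (liver: 25 mixed-gender donors), 5 µg protein, in 200 µL 100 mM potassium phosphate pH 7.4. Alamethicin pre-treated on ice 15 min. Final 10 µM TCC (2% DMSO), with 10 mM MgCl2 and 10 mM saccharolactone, preincubated 5 min at 37 °C. Started with UDPGA (20 mM stock). Sampled at 5, 10, 15 and 30 min into ACN containing 1 µM DCC internal standard.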

The target of series [3] is T1, UDP-glucuronosyltransferase 1A10 (Homo sapiens, UniProt Q9HAW8).
T1 sequence (Q9HAW8 whole entry): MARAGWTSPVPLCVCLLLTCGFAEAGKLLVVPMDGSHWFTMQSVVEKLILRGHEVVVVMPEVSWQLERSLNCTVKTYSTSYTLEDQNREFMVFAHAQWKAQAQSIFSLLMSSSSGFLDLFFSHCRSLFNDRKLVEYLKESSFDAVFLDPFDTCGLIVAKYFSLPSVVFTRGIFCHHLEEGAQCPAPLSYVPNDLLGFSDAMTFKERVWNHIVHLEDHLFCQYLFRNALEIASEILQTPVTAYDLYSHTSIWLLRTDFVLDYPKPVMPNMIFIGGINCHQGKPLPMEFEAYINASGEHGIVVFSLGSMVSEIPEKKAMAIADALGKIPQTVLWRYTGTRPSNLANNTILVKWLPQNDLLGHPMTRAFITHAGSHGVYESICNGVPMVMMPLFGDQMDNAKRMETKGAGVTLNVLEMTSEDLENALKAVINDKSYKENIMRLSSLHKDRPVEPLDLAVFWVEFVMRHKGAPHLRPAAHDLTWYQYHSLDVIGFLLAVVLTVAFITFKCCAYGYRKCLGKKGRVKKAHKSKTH
Nature of the series: Drug metabolism assessed as human UGT1A10-mediated N'-glucuronide-triclocarban formation expressed in baculovirus infected insect sf9 cells incubated for 5 mins prior to UDPGA addition measured after 5 to 30 mins by LC-UV analysis. Format: ADME. The method, boiled down: (§1)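 Microsomes or UGT Supersomes (5 µg protein) were held 15 min on ice with alamethicin in 100 mM potassium phosphate pH 7.4. TCC was added at 10 µM (2% DMSO) with 10 mM MgCl2 and 10 mM saccharolactone, pre-warmed 5 min at 37 °C, then started with UDPGA. Samples at 5, 10, 15 and 30 min were quenched in ACN. Product was read by LC-UV at 265 nm; rate came from regression over time, three incubations.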

Series [4] concerns the target T2, UDP-glucuronosyltransferase 1A4 (Homo sapiens, UniProt P22310).
T2 sequence (P22310 whole entry): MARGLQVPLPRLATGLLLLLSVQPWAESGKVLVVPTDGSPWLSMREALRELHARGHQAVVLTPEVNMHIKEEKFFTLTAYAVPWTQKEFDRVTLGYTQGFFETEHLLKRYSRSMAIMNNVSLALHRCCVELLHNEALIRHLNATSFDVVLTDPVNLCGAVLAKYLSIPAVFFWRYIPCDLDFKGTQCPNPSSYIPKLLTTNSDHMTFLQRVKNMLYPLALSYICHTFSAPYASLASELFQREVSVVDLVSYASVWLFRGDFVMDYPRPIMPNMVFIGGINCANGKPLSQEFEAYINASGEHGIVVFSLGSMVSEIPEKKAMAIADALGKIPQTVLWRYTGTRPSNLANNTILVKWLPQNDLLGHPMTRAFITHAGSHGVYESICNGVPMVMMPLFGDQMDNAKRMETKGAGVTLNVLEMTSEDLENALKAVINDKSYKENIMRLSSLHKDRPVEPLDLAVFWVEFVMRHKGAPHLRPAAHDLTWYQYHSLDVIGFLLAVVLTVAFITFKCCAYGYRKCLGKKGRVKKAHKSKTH
Nature of the series: Drug metabolism assessed as human UGT1A4-mediated N-glucuronide-triclocarban formation expressed in baculovirus infected insect sf9 cells incubated for 5 mins prior to UDPGA addition measured after 5 to 30 mins by LC-UV analysis. It counts as ADME. The gist of the method: as §1

Series [5] deals with T2, UDP-glucuronosyltransferase 1A4. Nature of the series: Drug metabolism assessed as human UGT1A4-mediated N'-glucuronide-triclocarban formation expressed in baculovirus infected insect sf9 cells incubated for 5 mins prior to UDPGA addition measured after 5 to 30 mins by LC-UV analysis. It counts as ADME. The method, boiled down:
as §1

The nature of series [6]: Drug excretion in Sprague-Dawley rat urine assessed as N-glucuronide-triclocarban formation at 1 mg/kg, po by LC-MS analysis. Set-up: dose 1 mg/kg, route oral. To be noted: in vivo. It counts as ADME, organism-based.
Series [7] can be described thus: Drug excretion in Swiss webster mouse urine assessed as 3'-O-glucuronide-triclocarban formation at 5 mg/kg, po by LC-MS analysis. It counts as ADME, organism-based. Set-up: dose 5 mg/kg, route oral. To be noted: in vivo. The gist of the method: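 Mice were housed two per metabolic cage, with blank urine collected over the 24 h before dosing. TCC was given by oral gavage as a 1 mg/mL solution in 20/80 DMSO/PEG400 (v/v) at 5 mg/kg. Urine was collected at 0-24 h and 24-48 h and analysed by online LC-MS. Values are the mean of two independent experiments.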

Series [8] concerns the target T3, UDP-glucuronosyltransferase 2B15 (Homo sapiens, UniProt P54855).
T3 sequence (P54855 whole entry): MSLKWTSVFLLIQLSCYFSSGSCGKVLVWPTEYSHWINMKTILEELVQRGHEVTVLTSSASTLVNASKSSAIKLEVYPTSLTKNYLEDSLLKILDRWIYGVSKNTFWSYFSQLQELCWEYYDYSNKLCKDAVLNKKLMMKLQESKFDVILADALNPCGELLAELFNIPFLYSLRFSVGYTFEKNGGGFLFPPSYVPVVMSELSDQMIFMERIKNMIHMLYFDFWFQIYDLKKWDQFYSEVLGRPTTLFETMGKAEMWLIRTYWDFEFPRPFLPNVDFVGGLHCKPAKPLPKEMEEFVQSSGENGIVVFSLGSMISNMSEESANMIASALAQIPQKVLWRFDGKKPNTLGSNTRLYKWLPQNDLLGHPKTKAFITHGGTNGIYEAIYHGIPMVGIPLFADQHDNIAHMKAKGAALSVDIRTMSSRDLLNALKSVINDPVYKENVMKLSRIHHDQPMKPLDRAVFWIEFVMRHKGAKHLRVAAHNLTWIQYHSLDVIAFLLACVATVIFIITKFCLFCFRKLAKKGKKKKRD
Description: Drug metabolism assessed as human UGT2B15-mediated N-glucuronide-triclocarban formation expressed in baculovirus infected insect sf9 cells incubated for 5 mins prior to UDPGA addition measured after 5 to 30 mins by LC-UV analysis. Format: ADME. The gist of the method:
as §1

A short description of series [9]: Inhibition of human recombinant soluble epoxide hydrolase using CMNPC as substrate.

In turn, `O=C(Nc1ccc(Cl)c(Cl)c1)Nc1ccc(Cl)cc1O` had a CLH in series [1] of 1740 µL/min/mg.

As for `O=C(Nc1ccc(Cl)cc1)Nc1ccc(Cl)c(Cl)c1` [TRICLOCARBAN], the Drug metabolism entry in series [2] is “metabolite_detected”; in series [3], “metabolite_not_detected”; in series [4], “metabolite_not_detected”; in [5], “metabolite_not_detected”; in series [8], “metabolite_not_detected”. Also, the Drug excretion entry in series [6] is on record as “metabolite_not_detected”; in [7], “metabolite_detected”. For the same compound, the half-maximal inhibitory concentration (IC50) in series [9] is 24 nM.

The values above are taken from ChEMBL document CHEMBL3525967, “In vitro glucuronidation of the antibacterial triclocarban and its oxidative metabolites” (Drug Metab Dispos, 2012).
